How the values were obtained:
[1] = Lipophilicity of the compound assessed as capacity factor by HPLC analysis; assay type: physicochemical
Outline: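 Reversed-phase C18 HPLC (4.6 × 250 mm, 5 μm), 1 mL/min, acidified acetonitrile gradient 20→80% B over 30 min, diode-array detection. Capacity factor K = (tR − t0)/t0, where t0 is the retention time of the AA standard.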

[2] = Growth inhibition of human Caco2 cells measured after 72 hrs by MTT assay; assay type: functional; details: Caco-2, 72 h
Outline: (§1)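 Cells plated at (2.5−3.0) × 10^3 per 0.33 cm2, treated after 24 h with 0.01−100 μM (final) for 3 days at 37 °C, 5% CO2; controls got 0.5−1% DMSO. MTT read at 570 nm, 6−8 wells per value.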

[3] = Growth inhibition of human MCF7 cells measured after 72 hrs by MTT assay; assay type: functional; details: MCF7, 72 h; outline: as §1
[4] = Growth inhibition of human PC3 cells measured after 72 hrs by MTT assay; assay type: functional; details: PC-3, 72 h; outline: as §1
[5] = Cell cycle arrest in human Caco2 cells assessed as accumulation at sub-G1 phase at 100 uM measured after 24 to 36 hrs by propidium iodide staining-based flow cytometry; assay type: functional; details: Caco-2
Outline: (§2)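 Caco-2 cells grown in six-well plates, treated 24–36 h, compared with vehicle-treated cells. Harvested by trypsinization, PBS-washed, fixed in 70% ethanol at 4 °C for at least 30 min. Then RNase A for 1 h at 37 °C, propidium iodide (final 50 μg/mL) for 1 h at 37 °C, and analysed by flow cytometry. Means of three independent experiments.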

[6] = Cell cycle arrest in human Caco2 cells assessed as accumulation at G0/G1 phase at 100 uM measured after 24 to 36 hrs by propidium iodide staining-based flow cytometry (reference value: 51.1%); assay type: functional; details: Caco-2; outline: as §2
[7] = Cell cycle arrest in human Caco2 cells assessed as accumulation at S-phase at 100 uM measured after 24 to 36 hrs by propidium iodide staining-based flow cytometry (reference value: 18 to 19.5%); assay type: functional; details: Caco-2; outline: as §2
[8] = Cell cycle arrest in human Caco2 cells assessed as accumulation at G2-phase at 100 uM measured after 24 to 36 hrs by propidium iodide staining-based flow cytometry (reference value: 28%); assay type: functional; details: Caco-2; outline: as §2
Caco-2 [9] = test: Induction of apoptosis in human Caco2 cells assessed as viable cells at 100 uM measured after 24 hrs by Alexa Fluor 488 Annexin V/propidium iodide staining-based flow cytometry (reference value: 95.1%); assay type: functional; details: Caco-2, 24 h, read-out: Activity
Caco-2 [10] = test: Induction of apoptosis in human Caco2 cells assessed as early apoptotic cells at 100 uM measured after 24 hrs by Alexa Fluor 488 Annexin V/propidium iodide staining-based flow cytometry (reference value: 3.9%); assay type: functional
Caco-2 [11] = test: Induction of apoptosis in human Caco2 cells assessed as late apoptotic cells at 100 uM measured after 24 hrs by Alexa Fluor 488 Annexin V/propidium iodide staining-based flow cytometry (reference value: 1.8%); assay type: functional
Caco-2 [12] = test: Induction of apoptosis in human Caco2 cells assessed as necrotic cells at 100 uM measured after 24 hrs by Alexa Fluor 488 Annexin V/propidium iodide staining-based flow cytometry (reference value: […]); assay type: functional

SMILES	K [1]	GI50 [2]	GI50 [3]	GI50 [4]	further results
COc1cc([C@@H]2Oc3c(OC)cc(/C=C/C(=O)NCc4cc(OC)c(OC)c(OC)c4)cc3[C@H]2C(=O)NCc2cc(OC)c(OC)c(OC)c2)ccc1O (racemic)	6.32				
COc1cc([C@@H]2Oc3c(OC)cc(/C=C/C(=O)NCc4ccc(C)cc4)cc3[C@H]2C(=O)NCc2ccc(C)cc2)ccc1O (racemic)	8.45				
O=c1[nH]cc(F)c(=O)[nH]1 [FLUOROURACIL]		3.3 to 4.2 µM	3.6 to 3.8 µM	4.1 to 6.3 µM	Activity [5]: 10.4%; Activity [6]: 50.1%; Activity [7]: 37.5 to 39.8%; Activity [8]: 1.9%; viability at 100 µM (Caco-2 [9]): 36.8%; Activity (Caco-2 [10]): 56.2%; Activity (Caco-2 [11]): 5.3%; Activity (Caco-2 [12]): 0.3%
COc1cc(CNC(=O)/C=C/c2ccc3c(c2)[C@@H](C(=O)NCc2cc(OC)c(OC)c(OC)c2)[C@H](c2ccc(O)cc2)O3)cc(OC)c1OC (racemic)	6.35				
COc1cc(CNC(=O)/C=C/c2cc(O)c3c(c2)[C@@H](C(=O)NCc2cc(OC)c(OC)c(OC)c2)[C@H](c2ccc(O)c(O)c2)O3)cc(OC)c1OC (racemic)	5.69				
O=C(/C=C/c1cc(O)c2c(c1)[C@@H](C(=O)NCCc1ccc(O)cc1)[C@H](c1ccc(O)c(O)c1)O2)NCCc1ccc(O)cc1 (racemic)	0.56	> 10 µM	39.7 µM	66 µM	
Cc1ccc(CNC(=O)/C=C/c2cc(O)c3c(c2)[C@@H](C(=O)NCc2ccc(C)cc2)[C@H](c2ccc(O)c(O)c2)O3)cc1 (racemic)	7.89				
O=C(/C=C/c1ccc2c(c1)[C@@H](C(=O)NCCc1ccc(O)cc1)[C@H](c1ccc(O)cc1)O2)NCCc1ccc(O)cc1 (racemic)	5.2	28.9 µM	33.2 µM	26 µM	
COc1cc([C@@H]2Oc3c(OC)cc(/C=C/C(=O)NCCc4ccc(O)cc4)cc3[C@H]2C(=O)NCCc2ccc(O)cc2)ccc1O (racemic) [GROSSAMIDE]	2.32	> 100 µM	24 µM	21 µM	
Cc1ccc(CNC(=O)/C=C/c2ccc3c(c2)[C@@H](C(=O)NCc2ccc(C)cc2)[C@H](c2ccc(O)cc2)O3)cc1 (racemic)	8.36				
